Measurements as given in ChEMBL document CHEMBL4261600 (Eur J Med Chem, 2018).

Columns and labels:
[1] = molecular target: Calcium/calmodulin-dependent protein kinase type IV (Homo sapiens) (UniProt Q16566); test: Binding affinity to wild-type human partial length CAMK4 (A22 to A322 residues) expressed in bacterial expression system assessed as remaining unbound target protein level at 1000 nM by Kinomescan method relative to control
In short: (§1)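 Profiled in a KINOMEscan binding panel with the inhibitor at a single concentration of 1 μM. Binding to each kinase was read out as percent of control, relative to a DMSO control. Strong binders were defined as those with a percent control value below 1.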

[2] = molecular target: Dual specificity protein kinase CLK4 (Homo sapiens) (UniProt Q9HAZ1); test: Binding affinity to wild-type human partial length CLK4 (R135 to K481 residues) expressed in bacterial expression system assessed as remaining unbound target protein level at 1000 nM by Kinomescan method relative to control
Sequence of Dual specificity protein kinase CLK4 (Homo sapiens) (Q9HAZ1 whole entry, looked up, the tested form may be a part): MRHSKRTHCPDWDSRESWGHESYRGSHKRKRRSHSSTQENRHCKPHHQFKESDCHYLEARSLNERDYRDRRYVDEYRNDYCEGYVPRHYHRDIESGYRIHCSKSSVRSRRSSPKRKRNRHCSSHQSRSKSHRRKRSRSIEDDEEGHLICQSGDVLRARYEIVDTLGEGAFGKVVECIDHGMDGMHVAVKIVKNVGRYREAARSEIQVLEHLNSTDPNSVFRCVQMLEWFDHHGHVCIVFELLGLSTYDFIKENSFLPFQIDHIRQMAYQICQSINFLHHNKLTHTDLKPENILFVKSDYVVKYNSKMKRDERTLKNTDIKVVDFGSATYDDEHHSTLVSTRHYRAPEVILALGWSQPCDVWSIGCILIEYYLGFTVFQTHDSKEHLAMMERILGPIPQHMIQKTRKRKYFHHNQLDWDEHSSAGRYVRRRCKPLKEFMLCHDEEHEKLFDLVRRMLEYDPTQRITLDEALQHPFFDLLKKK
In short: (§2)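 KINOMEscan competition binding profile across a panel of 468 kinases and mutants, with the inhibitor tested at a single concentration of 1 μM. Binding is reported as percent of control, meaning signal relative to a DMSO control.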

[3] = molecular target: Cyclin-dependent kinase 13 (Homo sapiens) (UniProt Q14004); test: Binding affinity to wild-type human partial length CDC2L5 (H675 to S1054 residues) expressed in mammalian expression system assessed as remaining unbound target protein level at 1000 nM by Kinomescan method relative to control; in short: as §2
[4] = molecular target: Calcium/calmodulin-dependent protein kinase type II subunit delta (Homo sapiens) (UniProt Q13557); test: Binding affinity to wild-type human partial length CAMK2D (M1 to E329 residues) expressed in bacterial expression system assessed as remaining unbound target protein level at 1000 nM by Kinomescan method relative to control; in short: as §1
[5] = molecular target: Cyclin-dependent kinase-like 2 (Homo sapiens) (UniProt Q92772); test: Binding affinity to wild-type human partial length CDKL2 (M1 to D327 residues) expressed in bacterial expression system assessed as remaining unbound target protein level at 1000 nM by Kinomescan method relative to control; in short: as §2
Sequence of Cyclin-dependent kinase-like 2 (Homo sapiens) (Q92772 whole entry, the tested form may be a part): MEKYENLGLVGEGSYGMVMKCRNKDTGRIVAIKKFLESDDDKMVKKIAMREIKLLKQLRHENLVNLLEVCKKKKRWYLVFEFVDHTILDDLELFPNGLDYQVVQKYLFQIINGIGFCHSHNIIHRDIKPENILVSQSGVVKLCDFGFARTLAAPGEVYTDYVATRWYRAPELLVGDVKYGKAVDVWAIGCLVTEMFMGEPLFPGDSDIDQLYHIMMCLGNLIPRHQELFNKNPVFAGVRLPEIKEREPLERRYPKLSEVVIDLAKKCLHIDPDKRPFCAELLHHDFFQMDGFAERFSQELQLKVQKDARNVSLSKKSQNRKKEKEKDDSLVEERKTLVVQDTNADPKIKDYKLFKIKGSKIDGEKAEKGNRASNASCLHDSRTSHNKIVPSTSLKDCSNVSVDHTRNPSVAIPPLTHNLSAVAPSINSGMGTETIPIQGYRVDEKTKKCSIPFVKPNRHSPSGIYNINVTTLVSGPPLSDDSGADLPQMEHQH

[6] = molecular target: Bone morphogenetic protein receptor type-1B (Homo sapiens) (UniProt O00238); test: Binding affinity to wild-type human partial length BMPR1B (D178 to L502 residues) expressed in mammalian expression system assessed as remaining unbound target protein level at 1000 nM by Kinomescan method relative to control
Sequence of Bone morphogenetic protein receptor type-1B (Homo sapiens) (O00238 whole entry, the tested form may be a part): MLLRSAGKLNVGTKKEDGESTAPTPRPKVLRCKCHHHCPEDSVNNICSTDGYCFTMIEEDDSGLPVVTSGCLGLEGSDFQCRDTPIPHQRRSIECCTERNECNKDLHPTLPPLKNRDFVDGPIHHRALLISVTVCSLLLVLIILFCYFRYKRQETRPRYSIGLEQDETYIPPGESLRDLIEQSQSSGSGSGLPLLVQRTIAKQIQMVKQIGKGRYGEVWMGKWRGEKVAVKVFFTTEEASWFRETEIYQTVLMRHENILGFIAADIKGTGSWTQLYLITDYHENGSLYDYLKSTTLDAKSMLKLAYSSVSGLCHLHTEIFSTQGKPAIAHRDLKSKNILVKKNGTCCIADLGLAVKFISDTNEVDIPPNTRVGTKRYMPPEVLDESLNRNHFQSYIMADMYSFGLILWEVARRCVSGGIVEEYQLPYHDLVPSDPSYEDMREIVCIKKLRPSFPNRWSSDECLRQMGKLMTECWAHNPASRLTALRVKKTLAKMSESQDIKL

[7] = tested on: Mast/stem cell growth factor receptor Kit (Homo sapiens), P10721 [D816V]; test: Binding affinity to human partial length KIT D816V mutant (I571 to D952 residues) expressed in bacterial expression system assessed as remaining unbound target protein level at 1000 nM by Kinomescan method relative to control
In short: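 KINOMEscan competition-binding profiling across the panel of 468 kinases and mutants, with inhibitor tested at 1 μM. Binding is expressed as percent of control, with DMSO as the reference control.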

[8] = molecular target: BMP-2-inducible protein kinase (Homo sapiens) (UniProt Q9NSY1); test: Binding affinity to wild-type human partial length BIKE (S34 to N329 residues) expressed in bacterial expression system assessed as remaining unbound target protein level at 1000 nM by Kinomescan method relative to control; in short: as §1
Sequence of BMP-2-inducible protein kinase (Homo sapiens) (Q9NSY1 whole entry, looked up, the tested form may be a part): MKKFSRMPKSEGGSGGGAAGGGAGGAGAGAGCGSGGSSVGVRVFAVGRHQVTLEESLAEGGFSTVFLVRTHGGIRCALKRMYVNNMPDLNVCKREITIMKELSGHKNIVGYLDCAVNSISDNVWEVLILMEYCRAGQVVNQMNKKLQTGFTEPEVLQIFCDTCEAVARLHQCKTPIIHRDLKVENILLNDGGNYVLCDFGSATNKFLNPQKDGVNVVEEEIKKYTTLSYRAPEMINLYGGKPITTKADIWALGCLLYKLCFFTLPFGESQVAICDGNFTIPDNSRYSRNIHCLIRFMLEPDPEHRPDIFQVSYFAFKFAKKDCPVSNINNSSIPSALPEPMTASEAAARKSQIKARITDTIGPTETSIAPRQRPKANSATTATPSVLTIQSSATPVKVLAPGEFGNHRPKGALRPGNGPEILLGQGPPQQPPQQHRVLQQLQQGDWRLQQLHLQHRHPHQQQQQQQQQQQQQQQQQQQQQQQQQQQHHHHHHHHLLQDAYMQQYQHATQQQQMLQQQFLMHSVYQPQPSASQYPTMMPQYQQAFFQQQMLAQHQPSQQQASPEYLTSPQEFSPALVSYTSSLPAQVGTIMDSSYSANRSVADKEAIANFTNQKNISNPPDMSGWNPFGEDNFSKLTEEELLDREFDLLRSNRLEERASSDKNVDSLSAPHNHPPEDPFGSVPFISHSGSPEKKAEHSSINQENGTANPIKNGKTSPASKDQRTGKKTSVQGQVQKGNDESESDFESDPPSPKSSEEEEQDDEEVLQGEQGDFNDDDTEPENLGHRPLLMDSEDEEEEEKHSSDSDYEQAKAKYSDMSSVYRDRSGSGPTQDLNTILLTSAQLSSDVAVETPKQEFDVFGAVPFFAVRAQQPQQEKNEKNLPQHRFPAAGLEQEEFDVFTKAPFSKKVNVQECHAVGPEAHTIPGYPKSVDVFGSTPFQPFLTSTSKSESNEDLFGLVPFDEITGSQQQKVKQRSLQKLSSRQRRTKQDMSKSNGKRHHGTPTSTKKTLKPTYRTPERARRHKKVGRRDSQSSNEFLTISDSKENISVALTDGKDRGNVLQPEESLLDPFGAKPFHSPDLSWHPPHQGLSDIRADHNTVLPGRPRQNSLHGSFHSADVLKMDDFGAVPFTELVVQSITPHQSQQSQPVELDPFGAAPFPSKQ

[9] = molecular target: 1-phosphatidylinositol 3-phosphate 5-kinase (Homo sapiens) (UniProt Q9Y2I7); test: Binding affinity to wild-type human partial length PIKFYVE (F1512 to C2098 residues) expressed in mammalian expression system assessed as remaining unbound target protein level at 1000 nM by Kinomescan method relative to control
[10] = molecular target: Serine/threonine-protein kinase SBK1 (Homo sapiens) (UniProt Q52WX2); test: Binding affinity to wild-type human partial length SBK1 (P23 to P348 residues) expressed in mammalian expression system assessed as remaining unbound target protein level at 1000 nM by Kinomescan method relative to control
Sequence of Serine/threonine-protein kinase SBK1 (Homo sapiens) (Q52WX2 whole entry, the tested form may be a part): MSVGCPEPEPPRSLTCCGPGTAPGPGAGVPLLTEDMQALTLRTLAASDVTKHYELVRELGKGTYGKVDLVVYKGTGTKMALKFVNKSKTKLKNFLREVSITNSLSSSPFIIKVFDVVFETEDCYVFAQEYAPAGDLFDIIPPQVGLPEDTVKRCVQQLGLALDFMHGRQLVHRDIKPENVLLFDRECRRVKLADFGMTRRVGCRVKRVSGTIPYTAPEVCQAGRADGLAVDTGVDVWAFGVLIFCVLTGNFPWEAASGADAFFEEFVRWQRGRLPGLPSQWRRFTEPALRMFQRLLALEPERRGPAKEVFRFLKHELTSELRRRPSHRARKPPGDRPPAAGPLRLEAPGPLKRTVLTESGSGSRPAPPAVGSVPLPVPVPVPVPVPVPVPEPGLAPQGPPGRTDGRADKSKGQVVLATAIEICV

[11] = molecular target: Vascular endothelial growth factor receptor 2 (Homo sapiens, UniProt P35968); test: Binding affinity to wild-type human partial length VEGFR2 (R787 to P1253 residues) expressed in mammalian expression system assessed as remaining unbound target protein level at 1000 nM by Kinomescan method relative to control; settings: read-out: Activity
[12] = molecular target: Hepatocyte growth factor receptor (Homo sapiens) (UniProt P08581); test: Binding affinity to wild-type human partial length MET (D1010 to S1367 residues) expressed in bacterial expression system assessed as remaining unbound target protein level at 1000 nM by Kinomescan method relative to control
[13] = molecular target: Rho-associated protein kinase 2 (Homo sapiens) (UniProt O75116); test: Binding affinity to wild-type human partial length ROCK2 (M1 to T431 residues) expressed in mammalian expression system assessed as remaining unbound target protein level at 1000 nM by Kinomescan method relative to control
[14] = molecular target: Fibroblast growth factor receptor 1 (Homo sapiens) (UniProt P11362); test: Binding affinity to wild-type human partial length FGFR1 (P357 to V669 residues) expressed in bacterial expression system assessed as remaining unbound target protein level at 1000 nM by Kinomescan method relative to control
In short: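 KINOMEscan binding panel of 468 kinases/mutants. Inhibitor was tested at a single concentration of 1 μM. Binding is reported as percent of control, defined relative to a DMSO control.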

[15] = AUC (0 to t) in beagle dog at 10 mg/kg, po by LC-MS/MS analysis; assay type: ADME, organism-based, Canis lupus familiaris; settings: in vivo
In short: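 Non-compartmental PK. Male SD rats 190-210 g, mice and beagle dogs acclimatized one week, fasted 12 h with water, split into iv and po groups (mice 48, rats 6, dogs 6). iv 3/3/2 mg/kg (mice/rats/dogs); po 10/20/10 mg/kg; vehicle DMSO in 5% glucose water. Blood at 2 or 5 to 720 min; plasma protein-precipitated with methanol, caffeine internal standard, LC-MS/MS.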

[16] = Cmax in beagle dog at 2 mg/kg, iv by LC-MS/MS analysis; assay type: ADME, organism-based, Canis lupus familiaris; set-up: dose 2 mg/kg, route intravenous; settings: in vivo
[17] = Tmax in Sprague-Dawley rat at 3 mg/kg, iv by LC-MS/MS analysis; assay type: ADME, organism-based; settings: in vivo
[18] = molecular target: Myosin-IIIb (Homo sapiens) (UniProt Q8WXR4); test: Binding affinity to wild-type human partial length MYO3B (M1 to D357 residues) expressed in bacterial expression system assessed as remaining unbound target protein level at 1000 nM by Kinomescan method relative to control
Sequence of Myosin-IIIb (Homo sapiens) (Q8WXR4 whole entry, the tested form may be a part): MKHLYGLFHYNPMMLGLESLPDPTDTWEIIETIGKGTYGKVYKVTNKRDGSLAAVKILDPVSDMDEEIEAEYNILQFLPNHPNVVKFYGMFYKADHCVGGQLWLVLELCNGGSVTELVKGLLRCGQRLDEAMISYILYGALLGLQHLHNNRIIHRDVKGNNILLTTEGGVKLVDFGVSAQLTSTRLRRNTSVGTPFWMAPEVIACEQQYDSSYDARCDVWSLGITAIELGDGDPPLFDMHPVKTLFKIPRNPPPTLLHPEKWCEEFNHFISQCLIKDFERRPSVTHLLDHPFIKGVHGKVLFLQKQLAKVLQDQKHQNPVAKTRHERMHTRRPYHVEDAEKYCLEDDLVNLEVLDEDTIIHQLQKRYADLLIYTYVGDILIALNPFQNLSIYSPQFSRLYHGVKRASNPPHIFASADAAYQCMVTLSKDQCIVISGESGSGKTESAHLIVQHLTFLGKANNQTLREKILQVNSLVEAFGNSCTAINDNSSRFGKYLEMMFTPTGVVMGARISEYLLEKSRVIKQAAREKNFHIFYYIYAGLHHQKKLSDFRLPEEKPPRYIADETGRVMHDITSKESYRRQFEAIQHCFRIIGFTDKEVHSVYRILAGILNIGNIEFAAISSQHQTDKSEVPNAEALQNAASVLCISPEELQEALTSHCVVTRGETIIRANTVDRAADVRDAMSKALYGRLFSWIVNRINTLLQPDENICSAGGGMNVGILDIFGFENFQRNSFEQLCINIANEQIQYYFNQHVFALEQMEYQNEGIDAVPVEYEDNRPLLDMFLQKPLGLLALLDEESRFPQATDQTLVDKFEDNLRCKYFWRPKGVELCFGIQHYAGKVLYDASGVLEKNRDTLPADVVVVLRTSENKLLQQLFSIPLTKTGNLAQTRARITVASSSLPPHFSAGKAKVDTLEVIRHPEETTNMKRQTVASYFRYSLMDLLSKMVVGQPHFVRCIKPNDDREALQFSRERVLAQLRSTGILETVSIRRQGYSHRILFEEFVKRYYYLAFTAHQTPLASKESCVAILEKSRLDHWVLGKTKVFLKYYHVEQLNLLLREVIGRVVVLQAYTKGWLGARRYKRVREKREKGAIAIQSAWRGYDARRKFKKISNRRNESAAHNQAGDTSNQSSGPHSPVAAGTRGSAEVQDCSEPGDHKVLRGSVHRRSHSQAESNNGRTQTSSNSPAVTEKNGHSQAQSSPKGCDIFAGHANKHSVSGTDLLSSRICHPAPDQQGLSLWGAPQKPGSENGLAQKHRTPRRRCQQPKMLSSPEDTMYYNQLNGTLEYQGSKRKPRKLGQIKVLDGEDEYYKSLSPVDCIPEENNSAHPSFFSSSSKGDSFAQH

[19] = molecular target: Wee1-like protein kinase 2 (Homo sapiens) (UniProt P0C1S8); test: Binding affinity to wild-type human partial length WEE2 (M204 to K492 residues) expressed in bacterial expression system assessed as remaining unbound target protein level at 1000 nM by Kinomescan method relative to control
[20] = molecular target: Serine/threonine-protein kinase pim-3 (Homo sapiens) (UniProt Q86V86); test: Binding affinity to wild-type human partial length PIM3 (G16 to A317 residues) expressed in bacterial expression system assessed as remaining unbound target protein level at 1000 nM by Kinomescan method relative to control
[21] = molecular target: Mitogen-activated protein kinase 12 (Homo sapiens) (UniProt P53778); test: Binding affinity to wild-type human full length p38-gamma (M1 to L367 residues) expressed in mammalian expression system assessed as remaining unbound target protein level at 1000 nM by Kinomescan method relative to control; in short: as §2

Sequence of Calcium/calmodulin-dependent protein kinase type IV (Homo sapiens) (Q16566 whole entry, the tested form may be a part): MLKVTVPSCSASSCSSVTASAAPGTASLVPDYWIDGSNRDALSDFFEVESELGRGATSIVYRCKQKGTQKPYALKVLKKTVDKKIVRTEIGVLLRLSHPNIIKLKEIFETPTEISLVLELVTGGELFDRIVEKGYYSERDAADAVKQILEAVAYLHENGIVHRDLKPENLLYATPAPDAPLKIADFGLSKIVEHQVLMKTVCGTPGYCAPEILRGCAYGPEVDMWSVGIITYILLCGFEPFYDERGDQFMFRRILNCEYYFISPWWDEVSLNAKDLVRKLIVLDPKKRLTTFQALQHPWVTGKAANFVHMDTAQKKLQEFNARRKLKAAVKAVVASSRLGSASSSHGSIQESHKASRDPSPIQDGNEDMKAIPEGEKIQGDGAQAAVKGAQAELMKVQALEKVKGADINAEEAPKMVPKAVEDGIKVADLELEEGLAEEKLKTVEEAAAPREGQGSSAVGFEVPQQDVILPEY

SMILES: COCCN[C@H]1CC[C@H](Nc2cc(-c3csc(NCC4(C#N)CCOCC4)n3)c(Cl)cn2)CC1
- Activity [1]: 100%
- Activity [2]: 9.2%
- Activity [3]: 13%
- Activity [4]: 83%
- Activity [5]: 63%
- Activity [6]: 84%
- Activity [7]: 87%
- Activity [8]: 100%
- Activity [9]: 95%
- Activity [10]: 75%
- activity at 1 µM [11]: 98%
- Activity [12]: 73%
- Activity [13]: 98%
- Activity [14]: 95%
- AUC(0-t) [15]: 3940 ng·h/mL
- Cmax [16]: 414 ng/mL
- Tmax [17]: 1.2 min
- Activity [18]: 82%
- Activity [19]: 100%
- Activity [20]: 65%
- Activity [21]: 99%
